The record followed here is ChEMBL document CHEMBL4619757, “Identification of new arylsulfide derivatives as anti-melanogenic agents in a zebrafish model” (Bioorg Med Chem Lett, 2020).

Calls of active or inactive are those of the source. The rule behind the calls is not given here. Where only a bound is given, the exact number is not on record here.

The species entered for data set [1] is Danio rerio. The experiment in a line: Antimelanogenic activity against zebrafish embryo assessed as whitening efficacy at 10 uM. It counts as functional, organism-based.
For data set [2], the species on record is Danio rerio. Kind of data set: Antimelanogenic activity against zebrafish embryo assessed as whitening efficacy. It counts as functional, organism-based. The essentials: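 Synchronized zebrafish embryos were treated with compound and scored for pigmentation. Controls received 0.1% DMSO or 0.2 mM PTU.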
The subject of data set [3] is HMV-2 cell line. The experiment in a line: Antimelanogenic activity against human HMVII cells assessed as change in melanin colour from black to brown. The data set is classed as functional, cell-based.
Data set [4] deals with HMV-2 cell line. The experiment in a line: Antimelanogenic activity against human HMVII cells assessed as melanin content in cell lysate at 1 uM relative to control. The data set is classed as functional. In a few lines: (§1)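 Human melanoma HMV-II cells were exposed to compound at 1, 10 or 20 µM. Melanin was pelleted from cell lysates, and total melanin content was expressed relative to the DMSO-treated control.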

The subject of data set [5] is HMV-2 cell line. Kind of data set: Antimelanogenic activity against human HMVII cells assessed as melanin content in cell lysate at 10 uM relative to control. It counts as functional. The essentials: as §1
Data set [6] has as its system HMV-2 cell line. The experiment in a line: Antimelanogenic activity against human HMVII cells assessed as melanin content in cell lysate at 20 uM relative to control. The data set is classed as functional. In a few lines: as §1
For data set [7], the system named is HMV-2 cell line. The experiment in a line: Antimelanogenic activity against human HMVII cells assessed as reduction in TRP1 mRNA level at 1 to 20 uM measured after 24 hrs by RT-PCR analysis. The data set is classed as functional, cell-based. The essentials: (§2)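 HMV-II melanoma cells were treated with compound for 24 h. MITF, TRP-1 and TRP-2 mRNA levels were then quantified by real-time RT-PCR.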

Data set [8] has as its system HMV-2 cell line. Kind of data set: Antimelanogenic activity against human HMVII cells assessed as reduction in melanin content in cell lysate. It counts as functional, cell-based. The essentials: as §1
Data set [9] deals with HMV-2 cell line. The experiment in a line: Antimelanogenic activity against human HMVII cells assessed as reduction in TRP2 mRNA level at 1 to 20 uM measured after 24 hrs by RT-PCR analysis. The data set is classed as functional, cell-based. The essentials:
as §2

Data set [10] relates to HMV-2 cell line. The experiment in a line: Antimelanogenic activity against human HMVII cells assessed as reduction in MITF mRNA level at 1 to 20 uM measured after 24 hrs by RT-PCR analysis. It counts as functional, cell-based. In a few lines: as §2
In data set [11] the test system is HMV-2 cell line. Kind of data set: Antimelanogenic activity against human HMVII cells assessed as reduction in tyrosinase mRNA level at 10 to 20 uM measured after 24 hrs by RT-PCR analysis. It counts as functional, cell-based.
Data set [12] deals with HMV-2 cell line. The experiment in a line: Cytotoxicity against human HMVII cells assessed as decrease in cell survival at 20 uM measured after 5 days by Cytox-reagent based relative to control. The settings on record: hmv-2, 120 h. The essentials: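 HMV-II cells were seeded at 7,500 cells/well and cultured 24 h, then exposed to compound for 5 days. Viability was read with CytoX reagent.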

Data set [13] in a line: Toxicity against human eye assessed as effect on tissue viability up to 50 uM measured after 30 mins by MTT assay. To be noted: 0.5 h. The data set is classed as tissue-based. The essentials: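 Reconstructed human ocular tissue (Neoderm-CD) was exposed to compound up to 50 µM and stained with MTT (1 mg/mL) for 30 min. Formazan was extracted with isopropanol and absorbance read at 570 nm.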
A general note: Formazan colour is commonly taken as a measure of viable cells.

Data set [14] can be described thus: Toxicity against human skin assessed as effect on tissue viability up to 50 uM measured after 3 hrs by MTT assay.
The subject of data set [15] is HMV-2 cell line. The experiment in a line: Antimelanogenic activity against human HMVII cells assessed as melanin content in cell lysate at 100 uM relative to control. It counts as functional. In a few lines:
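HMV-II human melanoma cells were cultured for 5 days with test sample or DMSO. Melanin pellets were collected from cell lysates, and total melanin content was expressed relative to the DMSO control.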

For `Fc1ccc(Sc2nccc3ccccc23)cc1`, the outcome in [1] and in data set [3] was Active. Also, the Activity result in data set [2] was “Dose-dependent effect”; in data set [4], 67.6%; in [5], 31.3%; in [6], 14.6%; in [8], “Dose-dependent effect”; in data set [12], less than 10%. Moreover, the Activity entry in data set [13] and in [14] was “Non-Toxic” each time. Further, the inhibition result in data set [7], in data set [9], in [10] and in data set [11] was “Active” throughout.

`Fc1ccc(Sc2ncnc3cc[nH]c23)cc1`: the result in [1] was Active. Consider `c1ccc(Sc2nccc3ccccc23)nc1`, for which the outcome in [1] was Active. For `Cc1ccc(Sc2nccc3ccccc23)cc1`, in [1], the result was Active. Consider `Fc1ccc(Sc2ncnc3c(Br)csc23)cc1`, for which the outcome in [1] was Active. In [2], the Activity result was “Dose-dependent effect”. Take `c1ccc(Sc2nccc3ccccc23)cc1`: the result in data set [1] was Active. Besides, in [2], the Activity result is “Dose-dependent effect”. Take `Fc1ccc(Sc2[nH]cnc3nccc2-3)cc1`: in data set [1], the result was Active. As for `O=c1cc(CO)occ1O` [KOJIC ACID], the Activity in data set [15] is reported as 45.9%. `Fc1ccc(Oc2nccc3ccccc23)cc1`: the result in data set [1] was inactive. As to `Fc1ccc(Nc2nccc3ccccc23)cc1`, the result in data set [1] was inactive. Consider `Nc1ccc(Sc2nccc3ccccc23)cc1`, for which, in [1], the result was Active. Turning to `Clc1ccc(Sc2nccc3ccccc23)cc1`, the outcome in data set [1] was Active.

On to `Fc1ccc(Sc2nccc3ccccc23)c(F)c1`, for which the outcome in data set [1] was Active. For the compound `OC[C@H]1O[C@@H](Oc2ccc(O)cc2)[C@H](O)[C@@H](O)[C@@H]1O` [ARBUTIN], the Activity in [15] is listed as 85.6%. For `Fc1ccccc1Sc1nccc2ccccc12`, in data set [1], the result was Active. Consider `c1cnc(Sc2nccc3ccccc23)nc1`, for which the result in [1] was Active.

On to `CCOC(=O)c1ccc(Sc2nccc3ccccc23)cc1`, for which the outcome in data set [1] was Active. Still for that read-out and setting: in the case of `Fc1ccc(Sc2ncnc3[nH]cnc23)cc1` it was “inactive”. For the compound `FC(F)(F)c1ccc(Sc2nccc3ccccc23)cc1`, the result in data set [1] was inactive. Take `c1ccc2c(Sc3nc4ccccc4[nH]3)nccc2c1`: the outcome in data set [1] was Active.

Consider `c1ccc2c(Sc3nc4ccccc4s3)nccc2c1`, for which, in [1], the result was inactive. With `c1ccc2c(Sc3nccc4ccccc34)nccc2c1`, the outcome in data set [1] was Active.
